Measurements reported in PubChem BioAssay.
Activity calls are given as the source filed them.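 The calls were made as follows, unless noted: active = viability at or under a set limit in both replicates, limit being median viability minus 3 SD (cut at about 48% in these data, passing the limit was not always enough); inconclusive = at or under the limit in just one replicate; inactive = at or above the limit in both replicates.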

Columns and labels:
[1] = Her2 expression decrease, cell viability multiplex – SKBR3 breast tumor cells, AlphaScreen, ATP viability, primary screen (AID 461;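 active = Her2 level under about 52% in both replicate screens, with viability over 70% of control, limit read from the data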;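 as to Her2 level: lower value means less Her2 protein in the cells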;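 as to viability: percent of carrier control wells set as 100% viability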); conditions: SKBR3 Her2 protein level, 18-24 h, measured here: SKBR3 viability, ATP luminescence, at 10 µM
[2] = target: Receptor tyrosine-protein kinase erbB-2 (Homo sapiens) (UniProt P04626); test: as above; conditions: 18-24 h, at 10 µM, stronger effect = lower value
Chain of Receptor tyrosine-protein kinase erbB-2 (Homo sapiens) (P04626 whole entry, looked up): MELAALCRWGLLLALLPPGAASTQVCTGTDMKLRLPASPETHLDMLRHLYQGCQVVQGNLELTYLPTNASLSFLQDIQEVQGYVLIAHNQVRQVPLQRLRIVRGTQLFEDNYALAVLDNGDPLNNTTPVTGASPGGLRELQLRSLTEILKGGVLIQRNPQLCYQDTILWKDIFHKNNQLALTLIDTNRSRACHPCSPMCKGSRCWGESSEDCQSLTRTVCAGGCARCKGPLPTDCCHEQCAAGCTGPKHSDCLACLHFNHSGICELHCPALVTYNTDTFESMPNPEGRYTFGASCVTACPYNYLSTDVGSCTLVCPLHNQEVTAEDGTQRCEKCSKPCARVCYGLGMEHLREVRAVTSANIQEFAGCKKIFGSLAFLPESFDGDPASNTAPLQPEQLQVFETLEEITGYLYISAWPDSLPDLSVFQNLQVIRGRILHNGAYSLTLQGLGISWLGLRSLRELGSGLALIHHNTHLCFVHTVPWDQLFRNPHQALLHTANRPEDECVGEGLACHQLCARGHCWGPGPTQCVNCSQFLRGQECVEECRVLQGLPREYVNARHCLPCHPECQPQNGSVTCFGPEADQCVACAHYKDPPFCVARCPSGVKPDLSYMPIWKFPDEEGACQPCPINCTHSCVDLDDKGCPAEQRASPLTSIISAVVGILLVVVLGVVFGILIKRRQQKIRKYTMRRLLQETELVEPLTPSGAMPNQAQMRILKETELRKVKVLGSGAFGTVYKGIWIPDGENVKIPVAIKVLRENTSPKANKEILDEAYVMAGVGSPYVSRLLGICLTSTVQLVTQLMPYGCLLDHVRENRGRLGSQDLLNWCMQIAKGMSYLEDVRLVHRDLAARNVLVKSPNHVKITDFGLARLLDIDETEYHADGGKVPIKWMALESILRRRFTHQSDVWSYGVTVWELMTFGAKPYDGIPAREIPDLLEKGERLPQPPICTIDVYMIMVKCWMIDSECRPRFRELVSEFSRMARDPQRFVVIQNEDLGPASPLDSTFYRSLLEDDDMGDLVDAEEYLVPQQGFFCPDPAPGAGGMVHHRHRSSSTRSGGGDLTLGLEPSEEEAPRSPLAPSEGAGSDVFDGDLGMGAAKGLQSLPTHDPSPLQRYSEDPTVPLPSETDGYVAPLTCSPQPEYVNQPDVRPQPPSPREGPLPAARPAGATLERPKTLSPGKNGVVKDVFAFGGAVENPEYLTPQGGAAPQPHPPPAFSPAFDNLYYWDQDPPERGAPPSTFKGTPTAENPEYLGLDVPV

[3] = reduced viability of SK-BR-3 breast cancer cells – cell-based, 24 h, human, pilot screen (AID 572;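 active = viability at or below 10% of carrier control in both of two separate runs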;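 also: compound exposure lasted between 18 and 24 h rather than exactly 24 h; 100% = carrier-treated control wells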); conditions: SK-BR-3 viability, CellTiter-Glo luminescence, at 10 µM, stronger effect = lower value
[4] = HUVEC growth inhibition – cell-based, human, primary screen (AID 575;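 active = viability at or below 30% in both replicate assays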;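 also: 100% = median of untreated cell wells with 0.1% DMSO on each plate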); conditions: HUVEC proliferation, CellTiter-Glo luminescence, 72 h; at 10 µM; stronger effect = lower value
Outline: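 Material: primary human umbilical vein endothelial cells / Schedule: 72 h exposure, 37 °C, 5% CO2, 30 min RT equilibration / Signal: ATP-based CellTiter-Glo luminescent read / Read-out basis: percent of median DMSO-control luminescence / Control set: 32 DMSO-only cell-control wells (high), 32 MePR drug-control wells (low) per plate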

[5] = H69AR cell proliferation blockers – human, duplicate replicates, primary screen (AID 580); conditions: H69AR lung tumor cells viability, ATP luminescence, 72 h; at 10 µM; stronger effect = lower value;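 also: 100% = mean luminescence of untreated wells and 0% = no signal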
[6] = MRP1 drug-resistance reversers in H69AR cells – cell-based, doxorubicin co-treatment, pilot screen (AID 601;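 active = viability loss from added drug above about 55%, and viability with drug at most 40%, in both replicates, limit read from the data, passing the limit was not always enough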); conditions: CellTiter-Glo, 72 h, at 10 µM; for differential viability (reversal): stronger effect = higher value
[7] = yeast transport mutant growth inhibition pilot in 384-well plates, post-Golgi transport modulator project (AID 636; in the data active = inhibition above about 31%); conditions: absorbance 615 nm, about 18 h, stronger effect = higher value
[8] = growth suppression of yeast trafficking mutant, preliminary HTS, modulators of trafficking downstream of Golgi apparatus project, 1536-format plate, OD 615 nm (AID 637; in the data active = inhibition above about 30%); conditions: yeast transport mutant growth, absorbance 615 nm, 18 h; stronger effect = higher value
[9] = H69AR cells + 2 uM doxorubicin, measured here: viability with 2 uM doxorubicin, stronger effect = lower value
[10] = H69AR cells, compound alone cytotoxicity

| SMILES | viability [1] [%] | Her2 level [2] | viability [3] | viability [4] | viability [5] | differential viability (reversal) ([6]; H69AR cells + 2 uM doxorubicin) | viability [6, 9] [%] | viability [6, 10] [%] | inhibition [7] | inhibition [8] |
| --- | --- | --- | --- | --- | --- | --- | --- | --- | --- | --- |
| O=C(Oc1ccc(Cl)cc1N1C(=O)CCC1=O)c1ccco1 | 96.5 | 74% (inactive) | 96.5% (inactive) | 78% (inactive) | 90.9% (inactive) | 3.6% (inactive) | 87.3 | 90.9 | -3.65% (inactive) | 2.46% (inactive) |
| Cc1cc(C)nc(NC(=O)c2ccc(OC(C)C)cc2)n1 | 102 | 90% (inactive) | 102% (inactive) | 95.8% (inactive) | 104% (inactive) | 14.3% (inactive) | 90.2 | 104 | -6.03% (inactive) | -4.13% (inactive) |
| c1ccc(Nc2ccccc2Nc2ccccn2)nc1 | 138 | 108% (inactive) | 138% (inactive) | 95.8% (inactive) | 91.7% (inactive) | -7.51% (inactive) | 99.2 | 91.7 | -3.33% (inactive) | 5.08% (inactive) |
| O=S(=O)(Nc1cccc2ncccc12)c1cccs1 | 256 | 13% (active) | 256% (inactive) | 23.9% (active) | 1.71% (active) | 0.345% (inactive) | 1.37 | 1.71 | 0.92% (inactive) | 6.19% (inactive) |
| Cc1ccc(CN2C(=O)CCC2C(=O)NCCCN2CCC(C)CC2)cc1 (stereo not given) | 98.5 | 88.5% (inactive) | 98.5% (inactive) | 93.7% (inactive) | 103% (inactive) | 2.18% (inactive) | 101 | 103 | -5.73% (inactive) | 6.89% (inactive) |
| O=C(NCc1ccccn1)c1cccs1 | 97 | 80.5% (inactive) | 97% (inactive) | 92.4% (inactive) | 105% (inactive) | 11.9% (inactive) | 92.8 | 105 | -7.43% (inactive) | 4.1% (inactive) |
| OCCN1CCN(CC(O)COc2ccc3ccccc3c2)CC1 (stereo not given) | 88.5 | 82% (inactive) | 88.5% (inactive) | 92.8% (inactive) | 102% (inactive) | 10% (inactive) | 92.3 | 102 | -4.8% (inactive) | 5.25% (inactive) |
| CCCCCOC(=O)C1=C(C)N(C)C(=O)NC1c1cc(Br)c(O)c(OC)c1 (stereo not given) | 114 | 106% (inactive) | 114% (inactive) | 72.7% (inactive) | 83.2% (inactive) | -3.32% (inactive) | 86.5 | 83.2 | -7.14% (inactive) | -7.62% (inactive) |
| C/C(=N\O)C(=O)NCc1ccccn1 | 102 | 134% (inactive) | 102% (inactive) | 85.3% (inactive) | 92.2% (inactive) | -4.16% (inactive) | 96.4 | 92.2 | 4.61% (inactive) | 11.2% (inactive) |
| COc1cc(CC(=O)Nc2ncc(C)s2)cc(OC)c1OC | 109 | 96% (inactive) | 109% (inactive) | 90.8% (inactive) | 91.5% (inactive) | 2.69% (inactive) | 88.8 | 91.5 | -3.2% (inactive) | 5.74% (inactive) |
| [O-][n+]1c2c(nn1-c1ccccc1Cl)-c1nonc1CC2 | 102 | 85% (inactive) | 102% (inactive) | 115% (inactive) | 105% (inactive) | 20% (inactive) | 85.5 | 105 | -5.54% (inactive) | -0.67% (inactive) |
| COC(=O)c1oc2ccc(Br)cc2c1NC(=O)CN1CCN(C)CC1 | 92.5 | 100% (inactive) | 92.5% (inactive) | 101% (inactive) | 96.6% (inactive) | 16.2% (inactive) | 80.3 | 96.6 | 1.18% (inactive) | 0.55% (inactive) |
| CCSc1ncc(C#N)c(=O)[nH]1 | 117 | 119% (inactive) | 117% (inactive) | 96.5% (inactive) | 95% (inactive) | -2.66% (inactive) | 97.6 | 95 | -7.76% (inactive) | -3.28% (inactive) |
| O=C(Nc1ccc2c(c1)OCO2)c1cc2ncc(Br)cn2n1 | 101 | 104% (inactive) | 101% (inactive) | 84.8% (inactive) | 86.8% (inactive) | -17.3% (inactive) | 104 | 86.8 | -4.67% (inactive) | -0.16% (inactive) |
| CCOc1ccc(S(=O)(=O)NCC2CCCO2)c2cccnc12 (stereo not given) | 99 | 99.5% (inactive) | 99% (inactive) | 93.8% (inactive) | 93.6% (inactive) | 6.55% (inactive) | 87.1 | 93.6 | 0.13% (inactive) | 5.08% (inactive) |
| O=C1CC(N2CCN(C3CCc4ccccc4C3)CC2)C(=O)N1c1ccccc1 (stereo not given) | 89.5 | 97.5% (inactive) | 89.5% (inactive) | 102% (inactive) | 91.6% (inactive) | 1.58% (inactive) | 90 | 91.6 | -1.95% (inactive) | 3.93% (inactive) |
| Nc1nc(CN2CCN(Cc3ccc4c(c3)OCO4)CC2)nc(Nc2ccccc2)n1 | 102 | 92.5% (inactive) | 102% (inactive) | 114% (inactive) | 97.4% (inactive) | 13% (inactive) | 84.4 | 97.4 | -2.76% (inactive) | 5.48% (inactive) |
| COc1ccccc1N(CC(=O)NCc1ccccc1)S(C)(=O)=O | 103 | 92.5% (inactive) | 103% (inactive) | 106% (inactive) | 97% (inactive) | 3.07% (inactive) | 93.9 | 97 | -9.19% (inactive) | -7.33% (inactive) |
| O=C(Nc1cccc(Cl)c1)N1CCN(c2ncccn2)CC1 | 100 | 94.5% (inactive) | 100% (inactive) | 124% (inactive) | 104% (inactive) | 17.4% (inactive) | 86.7 | 104 | 0.27% (inactive) | -6.51% (inactive) |
| Cn1cc(Br)c(C(=O)NC2CCCCC2)n1 | 102 | 112% (inactive) | 102% (inactive) | 96.7% (inactive) | 94.3% (inactive) | 3.45% (inactive) | 90.9 | 94.3 | 3.33% (inactive) | 0.79% (inactive) |
| COc1cccc(OC)c1C(=O)N1CCN(S(=O)(=O)c2ccc(C)cc2)CC1 | 103 | 108% (inactive) | 103% (inactive) | 87.2% (inactive) | 91.4% (inactive) | -5.23% (inactive) | 96.7 | 91.4 | -7.2% (inactive) | -3.28% (inactive) |
| CN1CC(=O)N(CC(=O)NCCc2ccc(F)cc2)c2ccccc2C1=O | 95 | 90.5% (inactive) | 95% (inactive) | 105% (inactive) | 90% (inactive) | -3.62% (inactive) | 93.6 | 90 | -6.36% (inactive) | 1.75% (inactive) |
| CCC(C)n1[nH]c(=O)c2c(C)cc(C)nc21 (stereo not given) | 97.5 | 91.5% (inactive) | 97.5% (inactive) | 95.8% (inactive) | 98.8% (inactive) | 9.86% (inactive) | 88.9 | 98.8 | -5.26% (inactive) | -1.64% (inactive) |
| CC1CN(Cc2nc3c(c(=O)[nH]c(=O)n3C)n2CC(N)=O)CC(C)O1 (stereo not given) | 99.5 | 97.5% (inactive) | 99.5% (inactive) | 88.6% (inactive) | 102% (inactive) | 9.96% (inactive) | 92.4 | 102 | 0.51% (inactive) | 0.67% (inactive) |
| COCCCN(C(C)=O)c1nc(-c2ccccc2)cs1 | 91 | 85.5% (inactive) | 91% (inactive) | 65.5% (inactive) | 94% (inactive) | 9.96% (inactive) | 84.1 | 94 | -7.81% (inactive) | -3.17% (inactive) |
| CCOC(=O)C1CCCN(c2c(N3CCN(c4ccccn4)CC3)c(=O)c2=O)C1 (stereo not given) | 86.5 | 104% (inactive) | 86.5% (inactive) | 86.7% (inactive) | 102% (inactive) | 15% (inactive) | 86.5 | 102 | 0% (inactive) | -2.46% (inactive) |
| O=C(NCc1cccs1)c1cc2c(s1)-c1ccccc1OC2 | 96 | 91.5% (inactive) | 96% (inactive) | 76.8% (inactive) | 94.8% (inactive) | 5.04% (inactive) | 89.7 | 94.8 | -5.2% (inactive) | 3.77% (inactive) |
| COc1cccc(Oc2cnc(N)nc2-c2ccc(OC)cc2O)c1 | 91.5 | 74.5% (inactive) | 91.5% (inactive) | 67.1% (inactive) | 10.8% (active) | -47.3% (inactive) | 58.2 | 10.8 | -0.52% (inactive) | -5.5% (inactive) |
| Nc1sccc1C(=O)c1ccc(Cl)cc1 | 100 | 85% (inactive) | 100% (inactive) | 82.9% (inactive) | 90.2% (inactive) | 4.88% (inactive) | 85.3 | 90.2 | 0% (inactive) | -4.17% (inactive) |
| O=C(CCSc1ccccc1)N1CCN(C(=O)c2ccco2)CC1 | 99 | 99.5% (inactive) | 99% (inactive) | 93.1% (inactive) | 95.1% (inactive) | 11% (inactive) | 84.1 | 95.1 | -0.79% (inactive) | -0.32% (inactive) |
